According to PubChem BioAssay AID651952 (The Scripps Research Institute Molecular Screening Center, 2012):
Among all 2,400 compounds or so, about 940 (39%) were called active. Not all results are given here. A number with no mark means an inactive call.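 Rule for the calls: active = inhibition above the plate's mean compound inhibition plus 3 SD, computed per plate (cut at about 22% in these data); inactive = the rest.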

experiment: reduced calcium signal in Ga16 cells – fluorescence, CHO-Ga16 cells, counter-screen for TAAR1 agonist project (AID 651952); details: CHO-Ga16 ATP-induced calcium, Fluo-8 fluorescence; at 3 µM; hits give high values;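 note: 0% = EC80 ATP with DMSO and 100% = DMSO wells without ATP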
Summary of the method: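 Test system: parental CHO cells stably overexpressing Gα16, lacking hTAAR1; Timing: 17–24 h seeding, dye 75 min 37 °C, 30 min RT; Signal: Fluo-8 calcium dye fluorescence, excitation 470–495 nm, emission 515–575 nm; Controls: DMSO-only and ATP-stimulated wells; Read-out: % inhibition of ATP-evoked calcium signal.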

Structure (SMILES) | inhibition
c1ccc(CCNC2CCCCCC2)cc1 | 2.61%
CCC(=NCCc1ccccc1)c1c(O)n(C2CCCCC2)c(=O)[nH]c1=O | 21.1%
Clc1ccc2nc3c(c(-c4ccccc4)c2c1)CNCC3 | 0.28%
CCCCC(=O)N/N=C/c1c(O)n(CC)c(=S)n(CC)c1=O | 64.5% (active)
Cc1cccc(N2C(=O)NC(=O)/C(=C\c3cnn(-c4ccccc4)c3)C2=O)c1 | 40.6% (active)
COc1ccc(Br)cc1CNCCc1cccc(Cl)c1 | 14.7%
CC(Cc1ccccc1)NC=O (centres undefined) | 11.2%
O=C1NC(=O)N(Cc2ccco2)C(=O)/C1=C\c1ccc(-c2ccc(F)cc2)o1 | 44% (active)
NCC(O)c1ccc(O)cc1 (centres undefined) | 3.87%
